The results in this text go back to ChEMBL document CHEMBL1134686, “Design, synthesis, SAR, and biological evaluation of highly potent benzimidazole-spaced phosphono-alpha-amino acid competitive NMDA antagonists of the AP-6 type” (J Med Chem, 2001).

In assay [1] the target is T1, Glutamate NMDA receptor (Rattus norvegicus) (UniProt P35439+Q00959+Q00960+Q00961+Q62645+Q8VHN2+Q9R1M7). In words: Affinity for the NMDA receptor site was assessed by its ability to displace [3H]TCP from its binding site in rat brain at a concentration of 100 uM. The class given is tissue-based.
The target in assay [2] is T1, Glutamate NMDA receptor (Rattus norvegicus). In words: Affinity for the NMDA receptor site was assessed by the ability to displace [3H]CPP from its binding site in rat synaptic membranes at a concentration of 100 uM. The class given is cell membranes. The method in brief: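 Rat whole-brain crude synaptic membranes (Triton X-100 treated, frozen), in 50 mM Tris HCl pH 7.6, 0.2-0.5 mg protein. Triplicate incubation 15 min at 23 °C with 8 nM [³H]CPP. Nonspecific binding defined with 1.0 mM NMDA. Bound ligand separated by centrifugation at 48000g, then scintillation counting. Percent inhibition reported at 100 µM.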

The test system of the next assay is Mus musculus. In words: Functional NMDA antagonist activity was confirmed in vivo in mice (intraperitoneally) using an NMDA-induced lethality assay.
Assay [3] deals with Glutamate NMDA receptor. In words: Affinity for the NMDA receptor site was assessed by its ability to displace [3H]TCP from its binding site in rat brain. Type of assay: tissue-based. The method in brief:
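Rat whole-brain crude synaptic membranes, resuspended in ice-cold 5.0 mM Tris HCl pH 7.4. Triplicate incubation 1 h at 25 °C with 2.5 nM [³H]TCP, 3 µM L-glutamate and 1 µM glycine. Nonspecific binding defined with 100 µM MK-801. Filtration on PEI-presoaked glass fiber filters, then scintillation counting. IC50 with 95% confidence limits from 5-10 concentrations.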

For assay [4], the target named is Glutamate NMDA receptor. In words: Displacement of [3H]CPP from rat synaptic membrane glutamate NMDA receptor. On the technique in general: Loss of bound radioactivity is the signal in a displacement assay; it reports binding, not function.
For assay [5], the species on record is Rattus norvegicus. In words: Effect on the decrease in volume of infarcted brain tissue in rat. The class given is functional. The method in brief:
(§1)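 Male Fisher-344 rats under isoflurane, with permanent occlusion of the distal MCA plus the ipsilateral common carotid; body temperature held at 37 °C. Single iv tail-vein bolus of 3 mg/kg in 0.9% NaCl, given 5 min post-occlusion. At 24 h, cresyl violet-stained forebrain sections were taken at 400 µm intervals. Infarct volume by image analysis, mean ± SE, n=27-28 per group.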

The species named for assay [6] is Rattus norvegicus. In words: Effect on the volume of infarcted brain tissue in rat. The class given is functional. In short, it runs like this: as §1
Where [7] appears, read: Mus musculus, ip, read-out: ED50.

Molecules are shown by their SMILES.

Usually inhibition stands for the relative decrease from the control value, in per cent. The low end stands for a response near the control, the high end for a response far below the control. On to `NC(Cc1nc2ccccc2n1CP(=O)(O)O)C(=O)O` (stereo in doubt; 8) [listing 1 of 2 here], for which the inhibition in assay [1] came to 29.1%; in assay [2], 30%.
For the compound `NC(Cc1nc2ccccc2n1CCP(=O)(O)O)C(=O)O` (single isomer, unassigned; (-)), the values for the inhibition in assay [1] and in assay [2] were 9.5% and 39%, respectively.
On the same counts, the results for `CCOC(=O)C(N)Cc1nc2ccccc2n1CP(=O)(O)O` (single isomer, unassigned; (-)) are 0% and 61%.
In general, ED50 refers to the midpoint of the dose-response relation. With `NC(CCCCCP(=O)(O)O)C(=O)O` (stereo not given) [AP-7], in the assay on Mus musculus (setting [7]), the ED50 stood at 37.6 mg/kg.
In the case of `O=C(O)[C@@H]1C[C@H](CP(=O)(O)O)CCN1` [SELFOTEL], in the assay on Mus musculus (setting [7]), the ED50 is 0.6 mg/kg.
`NC(Cc1nc2ccccc2n1CP(=O)(O)O)C(=O)O` (stereo in doubt; 8) [listing 2 of 2 here] displayed an ED50 in the assay on Mus musculus of 7.91 mg/kg.
On to `NC(Cc1nc2ccccc2n1CC(=O)O)C(=O)O` (single isomer, unassigned; (-)), for which the inhibition in assay [1] was determined as 9.5%; in assay [2], 30%.
One may read the IC50 as the point on the concentration scale where inhibition reaches its midpoint. Lower therefore signals greater potency. Turning to `NC(Cc1nc2cc(Cl)ccc2n1CP(=O)(O)O)C(=O)OCc1ccccc1` (stereo not given), the IC50 at Glutamate NMDA receptor [3] is 46.5 µM; at Glutamate NMDA receptor [4], 0.15 µM.
Regarding `NC(Cc1nc2cc(Cl)c(Cl)cc2n1CP(=O)(O)O)C(=O)O` (single isomer, unassigned; (-)), the ED50 in the assay on Mus musculus (setting [7]) turned out to be 2.58 mg/kg. On Glutamate NMDA receptor [4], this compound gave an IC50 of 0.018 µM.
Take `NC(Cc1nc2cccc(Cl)c2n1CP(=O)(O)O)C(=O)O` (single isomer, unassigned; (-)): the inhibition was determined as 28.1% in assay [1] and 73% in assay [2].
As for `NC(CCc1nc2ccccc2n1CP(=O)(O)O)C(=O)O` (single isomer, unassigned; (-)), the IC50 on Glutamate NMDA receptor [4] was 6.8 µM.
In the case of `NC(Cc1nc2ccccc2n1CP(=O)(O)O)C(=O)O` (single isomer, unassigned; (-)), in the assay with Mus musculus, the 50% effective dose (ED50) was 2.04 mg/kg. Moreover, the values for the IC50 on Glutamate NMDA receptor [3] and on Glutamate NMDA receptor [4] were 11.1 µM and 0.077 µM, respectively.
Turning to `NC(Cc1nc2c(Cl)cccc2n1CP(=O)(O)O)C(=O)O` (single isomer, unassigned; (-)), the inhibition in assay [2] came out at 81%.
As to `N[C@H](Cc1nc2cc(Cl)ccc2n1CP(=O)(O)O)C(=O)O`, the ED50 with Mus musculus (setting [7]) was 0.13 mg/kg. The concentration for half-maximal inhibition (IC50) at Glutamate NMDA receptor [3] was found to be 0.72 µM; on Glutamate NMDA receptor [4], 0.0071 µM. This compound also registered a Decrease in the assay filed under Rattus norvegicus [5] of 45%. The Volume in the assay listed under Rattus norvegicus [6] came to 51.3 mm**3.
On to `O=C(O)C1CN(CCCP(=O)(O)O)CCN1` (stereo not given), for which, in the assay with Mus musculus (setting [7]), the ED50 came to 1 mg/kg.
For the compound `NC(Cc1nc2cc(Cl)c(Cl)cc2n1CP(=O)(O)O)C(=O)O` (single isomer, unassigned; (+)), on Glutamate NMDA receptor [4], the IC50 was 1 µM.
As for `NC(Cc1nc2cc(Br)ccc2n1CP(=O)(O)O)C(=O)OCc1ccccc1` (stereo not given), the ED50 in the assay on Mus musculus (setting [7]) came to 0.47 mg/kg. Also, the values for the IC50 at Glutamate NMDA receptor [3] and on Glutamate NMDA receptor [4] were 15.5 µM and 0.056 µM, respectively.
Turning to `Cc1cc2nc(CC(N)C(=O)O)n(CP(=O)(O)O)c2cc1C` (single isomer, unassigned; (-)), the inhibition worked out at 88.5% in assay [1] and 99.7% in assay [2].
With `NC(Cc1nc2cc(C(F)(F)F)ccc2n1CP(=O)(O)O)C(=O)O` (stereo not given), the IC50 on Glutamate NMDA receptor [4] turned out to be 0.75 µM. The compound further yielded an inhibition in assay [1] of 40%.
Take `NC(CCc1nc2ccccc2n1CP(=O)(O)O)C(=O)O` (stereo in doubt; 10): the IC50 at Glutamate NMDA receptor [4] is 5.2 µM.
In the case of `NC(Cc1nc2ccc(Cl)cc2n1CP(=O)(O)O)C(=O)O` (single isomer, unassigned; (-)), the median effective dose (ED50) in the assay with Mus musculus (setting [7]) amounted to 2.56 mg/kg. Besides, the IC50 at Glutamate NMDA receptor [3] was found to be 13.6 µM; on Glutamate NMDA receptor [4] it was 0.022 µM.
